# Source: ChEMBL document CHEMBL1121484, “Thrombin inhibitors. 2. Amide derivatives of N alpha-substituted L-arginine” (J Med Chem, 1980)
# pIC50: −log10 of the molar value.
# Molecular target: Prothrombin (Bos taurus) (UniProt P00735)
# Test: Percentage of rate of hydrolysis in 4 hr incubation by thrombin
# Format: functional
# Conditions: not given
# In short: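 Test compounds at 1 mM in 0.1 M Tris-HCl, pH 8.0, were incubated with thrombin (100 units in a 1.0 mL reaction) at 37 °C for 4 h. Hydrolysis rate was followed titrimetrically with a pH-stat and automatic burette at 37 °C and pH 8.0.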
row,SMILES,Hydrolysis [%]
1,CCC1CCN(C(=O)C(CCCN=C(N)N)NS(=O)(=O)c2cccc3c(N(C)C)cccc23)CC1 (stereo not drawn),0
2,CCCCN(C)C(=O)C(CCCN=C(N)N)NS(=O)(=O)c1cccc2c(N(C)C)cccc12 (stereo not drawn),0
3,COCCNC(=O)C(CCCN=C(N)N)NS(=O)(=O)c1cccc2c(N(C)C)cccc12 (stereo not drawn),0

# More lines, now with the values ahead:
row,Hydrolysis [%],SMILES
1,0,CCCCNC(=O)C(CCCN=C(N)N)NS(=O)(=O)c1cccc2c(N(C)C)cccc12 (stereo not drawn)
2,0,CN(C)c1cccc2c(S(=O)(=O)NC(CCCN=C(N)N)C(=O)N3CCCCC3)cccc12 (stereo not drawn)

# Molecular target: Prothrombin (Bos taurus, UniProt P00735)
# Test: Bovine thrombin concentration at which clotting time was prolonged 2x over the control.
# Format: functional
# Conditions: read-out: I50
# In short: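 Clotting assay at 25 °C. The read-out was the time from thrombin addition to clot formation.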
row,SMILES,pIC50
1,CC1CN(C(=O)C(CCCN=C(N)N)NS(=O)(=O)c2cccc3c(N(C)C)cccc23)CC(C)O1 (stereo not drawn),4.70
2,N=C(N)NCCCC(NS(=O)(=O)c1cccc2ccccc12)C(=O)N1CCOCC1 (stereo not drawn),4.70
3,CN(C)c1cccc2c(S(=O)(=O)NC(CCCNC(=N)N)C(=O)N3CCSCC3)cccc12 (stereo not drawn),5.70
4,CCC1CCN(C(=O)C(CCCNC(=N)N)NS(=O)(=O)c2cccc3c(N(C)C)cccc23)CC1 (stereo not drawn),7.00
5,CN(C)c1cccc2c(S(=O)(=O)NC(CCCN=C(N)N)C(=O)N3CCCCCCC3)cccc12 (stereo not drawn),6.00
6,CC(C)NC(=O)C(CCCN=C(N)N)NS(=O)(=O)c1cccc2c(N(C)C)cccc12 (stereo not drawn),2.96
7,CCC1CCN(C(=O)C(CCCN=C(N)N)NS(=O)(=O)c2cccc3c2CCCC3)CC1 (stereo not drawn),6.30
8,CCOCCNC(=O)C(CCCN=C(N)N)NS(=O)(=O)c1cccc2c(N(C)C)cccc12 (stereo not drawn),5.30
9,CN(C)c1cccc2c(S(=O)(=O)NC(CCCNC(=N)N)C(=O)N3CCCc4ccccc43)cccc12 (stereo not drawn),4.77
10,CCCCNC(=O)C(CCCN=C(N)N)NS(=O)(=O)c1ccc2c(c1)CCCC2 (stereo not drawn),5.30
11,CC1CCN(C(=O)C(CCCN=C(N)N)NS(=O)(=O)c2cccc3c(N(C)C)cccc23)CC1 (stereo not drawn),6.52

# The remaining lines, values ahead:
row,pIC50,SMILES
1,3.00,CCC1CCN(C(=O)C(CCCN=C(N)N)NS(=O)(=O)c2cccc3c(C(=O)O)cccc23)CC1 (stereo not drawn)
2,3.82,CN(C)c1cccc2c(S(=O)(=O)NC(CCCNC(=N)N)C(=O)NCCc3ccccc3)cccc12 (stereo not drawn)
3,4.30,CN(C)c1cccc2c(S(=O)(=O)NC(CCCN=C(N)N)C(=O)NCc3ccccc3)cccc12 (stereo not drawn)
4,5.68,CCCCNC(=O)C(CCCN=C(N)N)NS(=O)(=O)c1cccc2c(N(C)C)cccc12 (stereo not drawn)
5,6.00,CN(C)c1cccc2c(S(=O)(=O)NC(CCCN=C(N)N)C(=O)N3CCCCC3)cccc12 (stereo not drawn)
6,6.22,CCC1CCN(C(=O)C(CCCN=C(N)N)NS(=O)(=O)c2cccc3c(OC)cccc23)CC1 (stereo not drawn)
7,6.52,CCC1CCN(C(=O)C(CCCN=C(N)N)NS(=O)(=O)c2cccc3c(N(CC)CC)cccc23)CC1 (stereo not drawn)
